Legend:
Hepatitis C virus [1] = assay: Antiviral activity against HCV Con1 infected in human HuH7 cells assessed as inhibition of viral replication after 24 hrs by replicon assay in presence of 10% fetal bovine serum; type: functional, organism-based, Hepacivirus hominis; details: Con1, Huh-7, 24 h
Procedure, shortened: (§1)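 Huh-7 cells stably carrying a bicistronic replicon (1b con1 or 2a JFH) seeded at 20000 cells/well and held 24 h at 37 °C/5% CO2 in DMEM with 10% FBS or 50% NHS. Compound added in DMSO (1% final) for a further 24 h. Cells fixed and permeabilized. Replicon RNA quantified by in situ hybridization of a radiolabeled neomycin-resistance probe (50 °C, 18 h), followed by RNase A treatment.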

[2] = Inhibition of HCV1b BK full length NS3/4A protease expressed in Escherichia coli after 1 hr by time-resolved fluorescence assay; parameters: species or system Hepatitis C virus (isolate BK)
Procedure, shortened: (§2)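 Full-length NS3/4A (1b BK or 2a JFH) purified from E. coli. TRF peptide substrate added at 100 nM final. Reaction run 1 h at RT, then quenched with 500 mM MES pH 5.5. Read at ex 340/em 615 nm with 400 μs delay. Ki from a four-parameter fit.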

[3] = Drug level in Sprague-Dawley rat liver at 5 mg/kg, po after 4 hrs by LC/MS analysis; type: ADME, organism-based; parameters: dose 5 mg/kg, route oral; details: read-out: Drug uptake
Procedure, shortened: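 Rats given a single oral dose as a PEG400 solution (2.0 mL/kg). Liver collected at the terminal time point and homogenized in buffer. Drug extracted liquid-liquid and quantified by LC/MS against standards and QCs.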

Hepatitis C virus [4] = assay: Antiviral activity against HCV Con1 infected in human HuH7 cells assessed as inhibition of viral replication after 24 hrs by replicon assay in presence of 50% normal human serum; type: functional, organism-based, Hepacivirus hominis; details: Con1, Huh-7, 24 h; procedure, shortened: as §1
[5] = Inhibition of HCV JFH-1 full length NS3/4A protease expressed in Escherichia coli after 1 hr by time-resolved fluorescence assay; parameters: species or system Hepatitis C virus JFH-1; procedure, shortened: as §2
Hepatitis C virus [6] = assay: Antiviral activity against HCV JFH-1 infected in human HuH7 cells assessed as inhibition of viral replication after 24 hrs by replicon assay in presence of 10% fetal bovine serum; type: functional, organism-based, Hepacivirus hominis; details: JFH-1, Huh-7, 24 h; procedure, shortened: as §1
[7] = AUC in Beagle dog at 5 mg/kg, po by LC/MS analysis; type: ADME, organism-based, Canis lupus familiaris; parameters: dose 5 mg/kg, route oral; details: plasma
[8] = AUC in chimpanzee at 10 mg/kg, po by LC/MS analysis; type: ADME, organism-based, Pan troglodytes; parameters: dose 10 mg/kg, route oral; details: plasma
Procedure, shortened: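 Two chimpanzees dosed orally by voluntary ingestion in a chocolate milk vehicle (0.67 mL/kg). Blood sampled at multiple times up to 24 h. Plasma analysed by liquid-liquid extraction and LC/MS against standards and QCs. Pharmacokinetic parameters calculated from the concentration data.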

[9] = AUC in monkey at 5 mg/kg, po by LC/MS analysis; type: ADME, organism-based, Macaca mulatta; parameters: dose 5 mg/kg, route oral; details: rhesus monkey, plasma
[10] = Drug level in monkey liver at 5 mg/kg, po after 2 hrs by LC/MS analysis; type: ADME, organism-based, Macaca mulatta; parameters: dose 5 mg/kg, route oral; details: rhesus monkey, read-out: Drug uptake
[11] = Drug level in Sprague-Dawley rat liver at 5 mg/kg, po after 24 hrs by LC/MS analysis; type: ADME, organism-based; parameters: dose 5 mg/kg, route oral; details: read-out: Drug uptake
Procedure, shortened: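 Single oral dose given as a PEG400 solution (2.0 mL/kg). Liver was collected at the terminal time point, homogenized in buffer, and processed by liquid-liquid extraction. Drug was quantified by LC/MS against standards and QCs.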

[12] = Drug level in Beagle dog liver at 5 mg/kg, po after 2 hrs by LC/MS analysis; type: ADME, organism-based, Canis lupus familiaris; parameters: dose 5 mg/kg, route oral; details: read-out: Drug uptake
[13] = Drug level in Beagle dog liver at 5 mg/kg, po after 24 hrs by LC/MS analysis; type: ADME, organism-based, Canis lupus familiaris; parameters: dose 5 mg/kg, route oral; details: read-out: Drug uptake

| SMILES | IC50 (Hepatitis C virus [1]) | Ki [2] | concentration at 4 h [3] | IC50 (Hepatitis C virus [4]) | Ki [5] | IC50 (Hepatitis C virus [6]) | AUC [7] | AUC [8] | AUC [9] | concentration at 2 h [10] | concentration at 24 h [11] | concentration at 2 h [12] | concentration at 24 h [13] |
| --- | --- | --- | --- | --- | --- | --- | --- | --- | --- | --- | --- | --- | --- |
| C=C[C@@H]1C[C@]1(NC(=O)[C@@H]1C[C@@H]2CN1C(=O)[C@H](C(C)C)NC(=O)OCCC/C=C/c1cccc3c1CN(C3)C(=O)O2)C(=O)NS(=O)(=O)C1CC1 | 12 nM | 0.04 nM | 440 nM | 28 nM |  |  |  |  |  |  |  |  |  |
| C=C[C@@H]1C[C@]1(NC(=O)[C@@H]1C[C@@H]2CN1C(=O)[C@H](C1(C)CCCCC1)NC(=O)OCCC/C=C/c1cccc3c1CN(C3)C(=O)O2)C(=O)NS(=O)(=O)C1CC1 | 4 nM | 0.06 nM | 1600 nM | 38 nM |  |  |  |  |  |  |  |  |  |
| C=C[C@@H]1C[C@]1(NC(=O)[C@@H]1C[C@@H]2CN1C(=O)[C@H](C(C)(C)C)NC(=O)OCC/C=C/c1cccc3c1CN(C3)C(=O)O2)C(=O)NS(=O)(=O)C1CC1 | 16 nM | 0.1 nM |  | 390 nM |  |  |  |  |  |  |  |  |  |
| C=C[C@@H]1C[C@]1(NC(=O)[C@@H]1C[C@@H]2CN1C(=O)[C@H](C(C)(C)C)NC(=O)OCCCCC/C=C/c1cccc3c1CN(C3)C(=O)O2)C(=O)NS(=O)(=O)C1CC1 | 3 nM | < 0.02 nM | 140 nM | 23 nM |  |  |  |  |  |  |  |  |  |
| C=C[C@@H]1C[C@]1(NC(=O)[C@@H]1C[C@@H]2CN1C(=O)[C@H](C(C)(C)C)NC(=O)OCCC/C=C/c1ccccc1CN(C)C(=O)O2)C(=O)NS(=O)(=O)C1CC1 | 98 nM | 1.6 nM |  | 610 nM |  |  |  |  |  |  |  |  |  |
| C=C[C@@H]1C[C@]1(NC(=O)[C@@H]1C[C@@H]2CN1C(=O)[C@H](C(C)(C)C)NC(=O)OCCC/C=C/c1cccc3c1CN(C3)C(=O)O2)C(=O)NS(=O)(=O)C1CC1 | 7 nM | 0.05 nM | 910 nM | 32 nM | 2.6 nM | 150 nM |  |  |  |  |  |  |  |
| C=C[C@@H]1C[C@]1(NC(=O)[C@@H]1C[C@@H]2CN1C(=O)[C@H](C(C)(C)C)NC(=O)OCCC/C=C/c1cccc3c1CCN(C3)C(=O)O2)C(=O)NS(=O)(=O)C1CC1 | 730 nM | 8.3 nM |  | 2900 nM |  |  |  |  |  |  |  |  |  |
| C=C[C@@H]1C[C@]1(NC(=O)[C@@H]1C[C@@H]2CN1C(=O)[C@H](C(C)(C)C)NC(=O)OCCC/C=C/c1cccc3c1CN(CC3)C(=O)O2)C(=O)NS(=O)(=O)C1CC1 | 26 nM | 0.15 nM | 3500 nM | 140 nM |  |  |  |  |  |  |  |  |  |
| C=C[C@@H]1C[C@]1(NC(=O)[C@@H]1C[C@@H]2CN1C(=O)[C@H](C(C)(C)C)NC(=O)OCCCC/C=C/c1cccc3c1CN(C3)C(=O)O2)C(=O)NS(=O)(=O)C1CC1 | 5 nM | 0.03 nM | 230 nM | 19 nM |  |  |  |  |  |  |  |  |  |
| C=C[C@@H]1C[C@]1(NC(=O)[C@@H]1C[C@@H]2CN1C(=O)[C@H](CCCC)NC(=O)OCCC/C=C/c1cccc3c1CN(C3)C(=O)O2)C(=O)NS(=O)(=O)C1CC1 | 6 nM | 0.05 nM | 460 nM | 26 nM |  |  |  |  |  |  |  |  |  |
| CC[C@@H]1C[C@]1(NC(=O)[C@@H]1C[C@@H]2CN1C(=O)[C@H](C(C)(C)C)NC(=O)OCCC/C=C/c1cccc3c1CN(C3)C(=O)O2)C(=O)NS(=O)(=O)C1CC1 | 29 nM | 0.45 nM | 3800 nM | 110 nM | 19 nM | 720 nM |  |  |  |  |  |  |  |
| CC[C@@H]1C[C@]1(NC(=O)[C@@H]1C[C@@H]2CN1C(=O)[C@H](C(C)(C)C)NC(=O)OCC(C)(C)CCCCc1cccc3c1CN(C3)C(=O)O2)C(=O)NS(=O)(=O)C1CC1 [VANIPREVIR] | 3 nM | 0.05 nM | 9900 nM | 19 nM | 0.9 nM | 9 nM | 1.2 µM·h | 5.2 µM·h | 0.05 µM·h | 3000 nM | 400 nM | 34000 nM | 500 nM |
| C=C[C@@H]1C[C@]1(NC(=O)[C@@H]1C[C@@H]2CN1C(=O)[C@H](C1CCCC1)NC(=O)OCCC/C=C/c1cccc3c1CN(C3)C(=O)O2)C(=O)NS(=O)(=O)C1CC1 | 4 nM | 0.04 nM |  | 23 nM |  |  |  |  |  |  |  |  |  |
| C=C[C@@H]1C[C@]1(NC(=O)[C@@H]1C[C@@H]2CN1C(=O)[C@H](C1CCCCC1)NC(=O)OCCC/C=C/c1cccc3c1CN(C3)C(=O)O2)C(=O)NS(=O)(=O)C1CC1 | 3 nM | 0.02 nM | 2800 nM | 24 nM |  |  |  |  |  |  |  |  |  |
| C=C[C@@H]1C[C@]1(NC(=O)[C@@H]1C[C@@H]2CN1C(=O)[C@H](C(C)(C)C)NC(=O)OCCCCCc1cccc3c1CN(C3)C(=O)O2)C(=O)NS(=O)(=O)C1CC1 | 7 nM | 0.04 nM | 520 nM | 27 nM | 0.9 nM | 66 nM |  |  |  |  |  |  |  |
| CC[C@@H]1C[C@]1(NC(=O)[C@@H]1C[C@@H]2CN1C(=O)[C@H](C(C)(C)C)NC(=O)OCCCCCc1cccc3c1CN(C3)C(=O)O2)C(=O)NS(=O)(=O)C1CC1 | 10 nM | 0.18 nM | 10700 nM | 35 nM | 4 nM | 140 nM |  |  |  |  |  |  |  |
| C=C[C@@H]1C[C@]1(NC(=O)[C@@H]1C[C@@H]2CN1C(=O)[C@H](C(C)(C)C)NC(=O)OCCC/C=C/c1cccc(c1)CN(C)C(=O)O2)C(=O)NS(=O)(=O)C1CC1 | 28 nM | 0.14 nM | 450 nM | 42 nM |  |  |  |  |  |  |  |  |  |

— ChEMBL document CHEMBL1157609, “Discovery of vaniprevir (MK-7009), a macrocyclic hepatitis C virus NS3/4a protease inhibitor” (J Med Chem, 2010)
